Data from ChEMBL document CHEMBL5712889, “Neuronal activity controls Bdnf expression via Polycomb de-repression and CREB/CBP/JMJD3 activation in mature neurons” (Nat Commun, 2016).
Active and inactive are the calls of the source.

What was measured:
Format in all cases: functional, cell-based
[1] = tested on: Hippocampal neurone; test: Anti-neuronal activity against hippocampal neuron in Wistar rat assessed as active CREB was found at the BDNF promoters by qPCR assay analysis
Procedure, shortened: (§1)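 E18 Wistar rat hippocampal neurons were cultured 15 DIV and stimulated with 20 µM NMDA for 5 min, then the medium was replaced. Cells were crosslinked with 1% formaldehyde for 10 min at 37 °C and chromatin sonicated to 400–700 bp. 100 µg protein per overnight immunoprecipitation at 4 °C, with rabbit IgG as negative control. Promoter DNA was quantified by qPCR against unstimulated controls; n = independent cultures.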

[2] = tested on: Hippocampal neurone; test: Anti-neuronal activity against hippocampal neuron in Wistar rat assessed as blocked H3K27Me3 demethylation at promoters VI by qPCR assay analysis; procedure, shortened: as §1
[3] = tested on: Hippocampal neurone; test: Anti-neuronal activity against hippocampal neuron in Wistar rat assessed as blocked transcriptional activation of promoters II by qPCR assay analysis
Procedure, shortened: (§2)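 Rat hippocampal cultures (15 DIV) were pretreated for 1 h with 10 µM SB203580 (p38 inhibitor), then given 20 µM NMDA for 5 min. Bdnf transcripts were measured by RT-qPCR 30 min after NMDA, using 0.5 µM primers and Gapdh, GusB and Pgk1 as reference genes. Samples were compared with non-stimulated controls; n = independent cultures.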

[4] = tested on: Hippocampal neurone; test: Anti-neuronal activity against hippocampal neuron in Wistar rat assessed as H3K27Ac promoters I by qPCR assay analysis; procedure, shortened: as §1
[5] = tested on: Hippocampal neurone; test: Anti-neuronal activity against hippocampal neuron in Wistar rat assessed as blocked H3K27Me3 demethylation at promoters IV by qPCR assay analysis; procedure, shortened: as §1
[6] = tested on: Hippocampal neurone; test: Anti-neuronal activity against hippocampal neuron in Wistar rat assessed as H3K27Ac promoters VI by qPCR assay analysis; procedure, shortened: as §1
[7] = tested on: Hippocampal neurone; test: Anti-neuronal activity against hippocampal neuron in Wistar rat assessed as higher levels of H3K27Me3 at promoter II by qPCR assay analysis; procedure, shortened: as §1
[8] = tested on: Hippocampal neurone; test: Anti-neuronal activity against hippocampal neuron in Wistar rat assessed as blocked transcriptional activation of promoters VI by qPCR assay analysis; procedure, shortened: as §2
[9] = tested on: Hippocampal neurone; test: Anti-neuronal activity against hippocampal neuron in Wistar rat assessed as blocked recruitment of CBP by qPCR assay analysis; procedure, shortened: as §1
[10] = tested on: Hippocampal neurone; test: Anti-neuronal activity against hippocampal neuron in Wistar rat assessed as impaired recruitment of JMJD3 by qPCR assay analysis; procedure, shortened: as §1
[11] = tested on: Hippocampal neurone; test: Anti-neuronal activity against hippocampal neuron in Wistar rat assessed as H89 blocked CREB phosphorylation at Serine 133 by western blot analysis

Measured: Activity

O=C(Nc1ccc(Cl)cc1)c1cc2ccccc2cc1O
not listed: [11]
active: all other assays above

O=S(=O)(NCCNC/C=C/c1ccc(Br)cc1)c1cccc2cnccc12
active: [11]
